# Screening data: PubChem, several laboratories
# Sampled rows, rich in hits. Any-hit rate of the full collection: about 3.8%.
# Measles CPE = protection of cells from measles virus; AID 841; hit rate 1.5% among 140,000; Measles virus-infected cells, CPE protection, absorbance; protection (pct of control), % at 4 µM; in the data active means protection mostly above about 24%, no sharp cut-off; inactive means mostly below about 26%
# Yeast lifespan up = extends the lifespan of yeast. AID 775. inhibition of the nicotinamide effect, % at 10 µM. hit rate 0.68% among 130,000. S. cerevisiae growth with nicotinamide, OD615; deaD strain in restrictive glucose medium;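 active means inhibition above a set limit, placed 3 SD over the median of all compounds, cut at about 26% in these data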;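 further: 0% = nicotinamide-treated wells and 100% = cells grown without nicotinamide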
#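 Test system – modified budding yeast, DeaD strain · Compound – single dose 10 µM compound, 0.25% DMSO · Times – culture preincubation 4 h, compound exposure 48 h, both 30 °C · Detection – optical density (absorbance) at 615 nm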
# sdo1 growth = compounds rescuing growth of sdo1-depleted yeast, bone marrow failure model; S. cerevisiae sdo1-depleted JHY4D growth rescue, OD600 30 h; active compounds read high; pdr5 snq2 efflux-pump mutant strain; z-score at 10 µM; hit rate 0.21% among 140,000; AID 817;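 active means z-score above 3 at both the 24 hr and the 30 hr optical density reads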;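 further: z-score against mean and SD of all compound wells on the same plate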
# RAM network inh = yeast RAM network inhibition | S. cerevisiae dse1pr::URA3 reporter, 5-FOA growth OD615, 2 d; analog-sensitive cbk1-as2 kinase mutant strain | hit rate 1.8% among 190,000 | AID 868 | inhibition, % at 50 µM;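 active means inhibition above a set limit, 3 SD over mean compound inhibition, cut at about 8.4% in these data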;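 further: 0% = DMSO-only wells with no growth and 100% = 10 µM 1-NA-PP1 full growth; inhibition rescues growth on 5-FOA so higher OD means more RAM inhibition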
# Yeast growth inh = reduces growth of yeast BB579 in restrictive medium; S. cerevisiae BB579 growth, OD615, 48 h; inhibition, % at 10 µM; hit rate 0.51% among 140,000; AID 804;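 active means inhibition above a set limit, 3 SD over the mean compound inhibition, cut at about 44% in these data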
#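 Assay system: S. cerevisiae DeaD strain BB579 yeast. Medium: CSMM-D restrictive synthetic medium containing dextrose (glucose). Times: 4 h cell preincubation, 48 h compound exposure, 30 °C humidified. Signal: OD615 turbidity measurement. Benchmarks: positive control amphotericin B 10 µg/mL.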
# Numbers without * were called inactive; . = no result shown.
SMILES,Measles CPE,Yeast lifespan up,sdo1 growth,RAM network inh,Yeast growth inh
Cc1ccccc1CN1CCN(C(=O)Cc2ccccc2)CC1,.,.,.,0.7,.
O=C1NC(=S)N(c2ccccc2F)C(=O)/C1=C\c1cccs1,11.6,6.4,-1.24,1.6,73.1*
O=C(c1ccc(N2CCCCCC2)c([N+](=O)[O-])c1)N1CCC2(CC1)OCCO2,.,.,.,-1.2,.
CN=C(SCc1cc2c(cc1Cl)OCO2)c1c(O)n(C)c(=O)n(C)c1=O,26.6,56.5*,0.36,-0.6,18.5
CNS(=O)(=O)c1ccc(N=Cc2c(O)n(-c3cccc(C)c3)c(=O)[nH]c2=O)cc1,.,.,.,1.2,.
Cc1cc(C)cc(N2C(=O)NC(=O)/C(=C\C=C\c3ccco3)C2=O)c1,0.9,28.4*,-0.72,4.1,-13.1
CCN(CCNc1ccc([N+](=O)[O-])c2cccnc12)S(=O)(=O)c1ccc(Cl)cc1,6.0,-26.3,-0.55,9.5*,-53.0
O=[N+]([O-])c1cccc(CN2CCN(Cc3ccc(Br)cc3)CC2)c1,.,.,.,0.5,.
CN1C(=O)C(=Cc2ccc(N3CCCCCC3)o2)C(=O)N(C)C1=S,5.8,-7.9,-0.86,8.7*,-50.4
CCCN(CC#CCOc1ccc(OC)cc1)CCC,37.2*,-9.0,0.15,3.1,-6.8
CCOc1ccc(N2C(=O)/C(=C\c3cccs3)C(=O)NC2=S)cc1,.,.,.,5.0,.
COc1ccc(CN2CCCCC2c2cccnc2)cc1C (stereo not given),38.1*,-7.1,0.12,1.3,-39.8
CCN(CC)c1ccc(N=Cc2c(O)n(-c3ccc(Cl)cc3)c(=O)[nH]c2=O)cc1,2.3,-18.0,-1.21,11.2*,-18.5
Cc1ccc(N2C(=O)NC(=O)/C(=C/C=C/c3ccco3)C2=O)cc1,1.9,27.1*,0.63,5.1,-25.8
Cc1cccc(C)c1NC(=O)c1cccn(Cc2ccc3c(c2)OC(F)(F)O3)c1=O,1.3,-16.8,-1.96,1.4,-36.6
CN(C)c1cc(N)c2c(n1)CCC2 (tested in a mixture with another compound),5.4,3.3,-0.22,-1.0,-45.5
CCOC(=O)C1=C(C)OC(N)=C(C#N)C12C(=O)Nc1ccc(C)cc12 (stereo not given),9.6,-3.2,0.76,0.0,-29.9
CCN1CCN(Cc2cc(C(C)(C)C)c(O)c(C(C)(C)C)c2)CC1,60.1*,-2.9,0.08,0.1,-24.2
Cc1ccsc1C(=O)C1CCCN(Cc2cccn2-c2ccccn2)C1 (stereo not given),.,.,.,1.6,.
O=c1[nH]c(=S)[nH]c(O)c1N=Nc1ccc2c(c1)OCO2,.,.,.,10.0*,.
Clc1ccc2c(c1)C(c1ccccc1Cl)=NCc1nnc(N3CCN(CCOc4ccccc4)CC3)n1-2,27.5*,17.7,-1.68,0.5,-9.2
Cc1nc2ccccc2c(=O)n1-c1ccc(F)cc1,31.0*,-10.7,0.3,0.2,-91.8
CC(C)c1ccc(N2C(=O)NC(=O)/C(=C/C=C/c3ccco3)C2=O)cc1,0.4,11.3,-1.24,2.4,-21.4
CC(=NCc1ccco1)c1c(O)n(-c2ccccc2)c(=O)[nH]c1=O,7.3,-7.2,-0.11,1.1,-20.0
Cc1cccc(NP(=O)(Oc2ccccc2F)Oc2ccccc2F)c1C,2.4,12.9,-0.13,8.7*,3.8
SMILES,Measles CPE,Yeast lifespan up,sdo1 growth,RAM network inh,Yeast growth inh
CCN(CCNc1ccc([N+](=O)[O-])c2cccnc12)S(=O)(=O)c1ccccc1,5.2,3.3,0.41,4.8,-30.7
C=CCn1c(O)c(C(C)=NCCc2ccccc2)c(=O)[nH]c1=O,23.6*,-9.3,-0.47,2.6,-18.3
Fc1ccc(C2NCCc3[nH]cnc32)cc1 (stereo not given),25.1,4.0,1.02,0.9,-7.2
CN1C(=O)C(=Cc2ccc(N3CCOCC3)o2)C(=O)N(C)C1=O,24.6,-3.9,0.38,0.2,-12.6
NC(=O)Nc1ccc(C(=O)OCC(=O)Nc2ccc(Cl)cc2C(=O)c2ccccc2)cc1,7.1,-1.7,-0.48,3.4,-25.2
CC1=CC(=C2C(=O)NC(=S)NC2=O)C=C(C(F)(F)F)N1CCc1ccccc1,.,.,.,10.8*,.
Cc1cc(C=C2C(=O)NC(=O)NC2=O)c(C)n1-c1ccc2c(c1)OCO2,14.2,-3.5,0.17,2.6,-18.8
O=C(/C=C/c1ccccc1)NCCc1cnc[nH]1,.,.,.,1.6,.
COc1cccc(CN2CCCCC2c2cccnc2)c1 (stereo not given),12.2,-10.7,-0.12,0.9,-15.4
CC1CCN(C(=O)C(C)Cl)CC1 (stereo not given),.,.,.,0.2,.
CCc1ccc(-n2c(O)c(/C=N/NC(=O)c3ccncc3)c(=O)[nH]c2=O)cc1,9.4,-0.4,1.21,11.2*,-8.6
Nc1c(C(=O)NCCc2ccccc2)c2nc3ccccc3nc2n1CCN1CCOCC1,6.8,-34.6,-1.86,-1.2,99.2*
O=C(Nc1ccc(C(F)(F)F)cc1)c1cccn(Cc2ccc3c(c2)OC(F)(F)O3)c1=O,21.3,-5.5,-2.97,10.2*,-93.8
Cc1cc(C=C2C(=O)NC(=S)NC2=O)c(C)n1-c1ccc2c(c1)OCO2,12.2,39.1*,-1.6,8.0,-39.4
CCN1C(=O)C(=Cc2ccc(C)s2)C(=O)N(CC)C1=S,3.9,65.8*,-1.74,9.5*,-18.9
Cc1ccc(-n2c(-c3cccs3)nc3ccccc3c2=O)cc1,28.8,-1.2,-1.63,2.2,-34.6
COc1cc(/C=C2\C(=O)NC(=O)N(CCc3ccc(F)cc3)C2=O)ccc1O,10.6,11.5,-0.14,-0.8,1.6
CCC(CC)N1CCN(C(=O)Cc2ccccc2)CC1,42.9*,.,0.83,0.2,-20.1
Fc1ccc(C(OCCN2CCCC2)c2ccc(Br)cc2)cc1 (stereo not given),54.2*,6.6,0.24,0.3,15.9
COCCCN=Cc1c(O)[nH]c(=S)[nH]c1=O,.,.,.,0.6,.
CCOc1ccc(/C=C2/C(=O)NC(=O)N(CCc3ccc(F)cc3)C2=O)cc1,4.0,49.0*,0.11,2.7,-13.1
O=c1[nH]c(=O)n(CCC2=CCCCC2)c(O)c1C=NCCN1CCNCC1,34.5*,-1.7,-0.98,1.6,-45.6
O=C(O)CCCc1ccc(N(CCCl)CCCl)cc1,12.0,27.1*,-0.09,9.8*,-22.9
CC(C)c1ccc(-n2c(O)c(/C=N/NC(=O)c3ccncc3)c(=O)[nH]c2=O)cc1,12.3,-1.4,1.18,-0.2,-32.7
O=C1NC(=O)N(CCC2=CCCCC2)C(=O)/C1=C/c1ccc(O)cc1,25.5,41.0*,0.45,-1.0,-40.5
N#CSCC(=O)N1c2ccccc2CCc2ccccc21,8.1,43.4*,-1.16,1.0,-51.0
Cc1ccc(-n2c(O)c(C=Nc3ccc(S(=O)(=O)N(C)C)cc3)c(=O)[nH]c2=O)cc1,14.1,-5.1,0.76,7.3,-56.5
Clc1ccc(OCC#CCN2CCCC2)cc1,.,.,.,2.1,.
